AF4-AF9 inh – inhibitors of AF4 peptide binding to AF9, primary screen, biochemical, AlphaScreen, biotin-AF4 peptide, FLAG-AF9, single point | Protein AF-9 (Homo sapiens), P42568 | inhibition, % at 10 µM | 350,000 tested, 0.47% active | AID 651704, 2012;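 active = every replicate reaching a set inhibition limit, whatever the replicate mean, cut at about 25% in these data; inconclusive = mean inhibition reaches that limit but some replicates miss it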;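 also: 0% = plate neutral control median and 100% = total signal loss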
RAD52 inh – RAD52 DNA annealing inhibitors, primary screen, biochemical, FRET, single point, set 2. 360,000 tested, 0.46% active. inhibition, % at 18.7 µM. recombinant RAD52 DNA annealing, FRET fluorescence. AID 651710, 2012;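 active = every replicate showing at least 50% inhibition; inconclusive = mean inhibition at least 50% but not in every replicate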
FN deposit inh – inhibitors of fibronectin matrix deposition, primary screen, AH1F cells, Alexa488-fibronectin fluorescence, plate reader. AH1F fibroblasts, overnight. inhibition, % at 12.6 µM. 350,000 tested, 0.086% active;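 active = mean inhibition across replicates of 30% or more, regardless of how many single replicates reach that level; inconclusive = mean under 30% yet at least half of replicates reach 30%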;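 also: positive control wells lacked labelled fibronectin entirely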
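test system = AH1F fibroblasts assembling fluorescent fibronectin matrix | quantity = 10000 AH1F cells per well | buffer or medium = DMEM plus 2% serum, read in PBS | doses = single dose, pinned | incubation = 1 h cell attachment, overnight exposure to compound and label | detection = fluorescence at 485 nm excitation, 525 nm emission | read-out basis = inhibition from reduced deposited-fibronectin fluorescence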
NSD2 HMT inh – NSD2 histone methyltransferase inhibitors, primary screen, biochemical, AlphaScreen, single concentration, set 2; Histone-lysine N-methyltransferase NSD2 (Homo sapiens), O96028; NSD2 peptide methylation, 120 min; inhibition, % at 12.5 µM; 310,000 tested, 0.54% active; AID 743445, 2014; in the data active = inhibition above about 50%
Glyco luc inh – increase of ERlucT glycosylation luciferase signal, primary screen, N-linked glycosylation inhibitor project, D54 ERlucT cells, luminescence, set 2; 360,000 tested, 0.23% active; reporter increase, % at 12.5 µM; D54 ERlucT glycosylation luciferase reporter, 24 h; percent of 100 nM tunicamycin response;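 active = mean luciferase reporter signal, scaled so untreated is 0 and the glycosylation-blocking control 100, at or above a set limit in every replicate; inconclusive = mean reaches the limit but not every replicate does; inactive = mean below the limit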;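 also: luciferase carries N-glycosylation sites so blocking glycosylation raises the light; 0% = median of neutral control wells and 100% = median of 100 nM tunicamycin wells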
RAD54 branch – inhibitors of human RAD54 branch migration, primary screen, biochemical, fluorescence, single point; 360,000 tested, 0.14% active; DNA repair and recombination protein RAD54-like (Homo sapiens), Q92698; inhibition, % at 10.4 µM; AID 602329, 2012; RAD54 Holliday junction branch migration, FAM/BHQ fluorescence;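 active = mean normalized replicate activity at least 40 and at least half of replicates scoring 40 or more; inconclusive = only one of the two criteria met; inactive = mean below 40 and under half of replicates reaching 40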;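 also: 0% = median of neutral control wells and 100% = median of positive control wells; inhibitors cause a drop in the FAM fluorescence signal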
Target sequence (Q92698 whole entry, looked up): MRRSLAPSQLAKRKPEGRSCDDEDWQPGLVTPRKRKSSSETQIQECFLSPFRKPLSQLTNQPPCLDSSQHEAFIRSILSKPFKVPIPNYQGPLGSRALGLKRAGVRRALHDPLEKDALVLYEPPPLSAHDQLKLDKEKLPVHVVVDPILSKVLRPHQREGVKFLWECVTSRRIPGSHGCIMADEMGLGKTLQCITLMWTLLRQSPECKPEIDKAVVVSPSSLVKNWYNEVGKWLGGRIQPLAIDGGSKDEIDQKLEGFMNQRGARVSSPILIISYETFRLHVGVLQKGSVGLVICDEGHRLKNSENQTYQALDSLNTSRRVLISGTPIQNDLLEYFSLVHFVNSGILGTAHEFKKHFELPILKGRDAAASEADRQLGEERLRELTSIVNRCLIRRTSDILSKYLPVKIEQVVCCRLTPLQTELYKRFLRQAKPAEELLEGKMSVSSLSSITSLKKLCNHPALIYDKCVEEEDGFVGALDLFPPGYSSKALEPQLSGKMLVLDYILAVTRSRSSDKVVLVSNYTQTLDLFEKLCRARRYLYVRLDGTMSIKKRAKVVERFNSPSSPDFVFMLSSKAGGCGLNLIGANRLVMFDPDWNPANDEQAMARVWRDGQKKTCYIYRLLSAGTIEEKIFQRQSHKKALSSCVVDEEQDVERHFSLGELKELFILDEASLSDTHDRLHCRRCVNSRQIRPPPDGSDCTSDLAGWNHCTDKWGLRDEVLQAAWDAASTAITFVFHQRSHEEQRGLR
Alpha interfer – AlphaScreen signal interference counter-screen, dose response, artefact control, biochemical, cherry-picked samples, luminescence | shares compounds with AF4-AF9 inh | AC50, µM (doses to about 12 µM), for inactives: at the top dose activity change, negative = inhibition | 530 tested, 45% active; cut-off not given, nearly all actives have AC50 up to about 14 µM
* marks the source's active call; other numbers are inactive results. Compounds with a hit are over-represented: about 1.2% of the library has one in this group of screens.

Oc1c(C(c2ccccn2)N2CCCCC2)cc(Cl)c2cccnc12 (centres undefined) was read as AF4-AF9 inh 58*, RAD52 inh -30, FN deposit inh 17, NSD2 HMT inh 32, Glyco luc inh 14, RAD54 branch 4 and Alpha interfer 8.7µM*.
NCCCC[C@@H]1NC(=O)c2cc([N+](=O)[O-])cc(F)c2NCCCC[C@@H](C(N)=O)NC(=O)CNC1=O was read as AF4-AF9 inh 42*, RAD52 inh -198, FN deposit inh 12, Glyco luc inh 2, RAD54 branch 29 and Alpha interfer -26%.
For COC(=O)C1=CC(C(=O)c2cccs2)=NN(c2ccc(OC)cc2)C1C(=O)OC (centres undefined) the results were AF4-AF9 inh 32*, RAD52 inh -456, FN deposit inh -1, NSD2 HMT inh 7, Glyco luc inh -1 and Alpha interfer -25%.
`CCOc1ccc(Nc2nc(NCC3CCCO3)c3ccccc3n2)cc1` (centres undefined) gave AF4-AF9 inh 28*, RAD52 inh 10, NSD2 HMT inh 28, Glyco luc inh -8 and Alpha interfer -11%.
`CC1C=NC(S(=O)(=O)N2CC[C@@H]3[C@H]2c2cc(-c4ccccc4)ccc2N(C)[C@H]3CO)=N1` (some centres undefined) gave AF4-AF9 inh 3, RAD52 inh 1, FN deposit inh -8 and RAD54 branch 8.
For CC(C)(C)C1=CC(=Nc2ccccc2N)C=C(C(C)(C)C)C1=O the results were AF4-AF9 inh 73*, RAD52 inh -14, FN deposit inh 16, NSD2 HMT inh 39, Glyco luc inh -1 and Alpha interfer 2.7µM*.
COc1cccc(C(=O)Nc2ccc3c(c2)C(=O)N(C)C[C@@H](OC)[C@@H](C)CN(C(=O)C2CCCC2)[C@H](C)CO3)c1 was read as AF4-AF9 inh -8, RAD52 inh 18, FN deposit inh 5 and RAD54 branch -7.
NCCc1c(-c2ccccc2)n(-c2ccccc2)c2ccccc12 was read as AF4-AF9 inh 47*, RAD52 inh 33, FN deposit inh 44*, NSD2 HMT inh 60*, Glyco luc inh 5 and Alpha interfer 14µM*.
Cc1cc2c(cc1C)N[C@]1(C[C@H]3CCCC(=O)N4CC[C@@H](C1)[C@@H]34)C(=NC(C)(C)CC(C)(C)C)N2 was read as AF4-AF9 inh 50*, RAD52 inh -1, FN deposit inh 4, Glyco luc inh -3, RAD54 branch -4 and Alpha interfer -24%.
CCCC(=O)Nc1ccc2c(c1)C(=O)N(C)[C@H]1CC[C@@H](CC(=O)Nc3cn(C)nc3C)O[C@H]1CO2 was read as AF4-AF9 inh -1, RAD52 inh -9, FN deposit inh -25 and RAD54 branch 2.
`CC(=O)N1[C@@H]2CN(CC(F)(F)F)C[C@H]1C2c1ccccc1` (some centres undefined) gave FN deposit inh -5.
Screening CCN(CC)c1ccc(N=Cc2ccc([N+](=O)[O-])o2)cc1 returned AF4-AF9 inh 46*, RAD52 inh -9, FN deposit inh -2, NSD2 HMT inh 34, Glyco luc inh 4 and Alpha interfer -25%.
For COCCN=c1scc(-c2ccco2)n1/N=C/c1ccc(O)c(O)c1O the results were AF4-AF9 inh 33*, RAD52 inh -9, FN deposit inh 4, NSD2 HMT inh 87*, Glyco luc inh -2, RAD54 branch -11 and Alpha interfer -6%.
COc1ccc2c3c([nH]c2c1)[C@H](CO)N(C(C)=O)CC31CCN(Cc2ccccc2Cl)CC1 was read as AF4-AF9 inh 2 and RAD52 inh 8.
COc1ccc(NC(=O)Nc2ccc3c(c2)C(=O)N([C@@H](C)CO)C[C@H](C)[C@@H](CN(C)Cc2ccc(C(=O)O)cc2)OCCCC[C@@H](C)O3)cc1 was read as AF4-AF9 inh 1, RAD52 inh 7 and RAD54 branch 1.
For COc1ccc(CN(C)C[C@@H]2OCCCC[C@@H](C)Oc3ccc(NS(=O)(=O)c4c(C)noc4C)cc3C(=O)N([C@H](C)CO)C[C@H]2C)cc1 the results were RAD54 branch -2.
C[C@@]12C(=O)Nc3ccc(Br)cc3C(=O)N1[C@H]1c3cc(Br)ccc3OC[C@@H]1[C@@H]2c1ccccc1 was read as AF4-AF9 inh -2, RAD52 inh -65, FN deposit inh -2, Glyco luc inh 15 and RAD54 branch -4.
For C[C@H](CO)N1C[C@H](C)[C@@H](CN(C)Cc2ccc(Cl)c(Cl)c2)Oc2ccc(N(C)C)cc2CC1=O the results were AF4-AF9 inh 40*, RAD52 inh 34, FN deposit inh -19, RAD54 branch 6 and Alpha interfer -36%.
For O=C(C[C@@H]1CC[C@H](NC(=O)Nc2ccc(F)cc2)[C@@H](CO)O1)NCc1ccccn1 the results were AF4-AF9 inh -1, RAD52 inh 5, FN deposit inh -6 and RAD54 branch -3.
For Nc1ccccc1NC1CCCCC1 the results were AF4-AF9 inh 33*, RAD52 inh 35, NSD2 HMT inh 7, Glyco luc inh -4 and Alpha interfer 10µM*.
CN1CCC(=O)N([C@H](CN=[N+]=[N-])c2ccccc2)CC1 was read as AF4-AF9 inh 1, RAD52 inh -9, FN deposit inh -5, Glyco luc inh 0 and RAD54 branch -2.
COc1cc(N)ccc1Nc1c2ccccc2nc2ccccc12 was read as NSD2 HMT inh -5 and Glyco luc inh 20.
CCN1C(=O)CC(C(C)C)N(C2CCCC2)c2nc(Nc3ccc(C(=O)NC4CCN(C)CC4)cc3OC)ncc21 (centres undefined) was read as Glyco luc inh 18 and RAD54 branch 12.
